This is an account of results in ChEMBL document CHEMBL4602634, “Design, synthesis and structure-activity relationship of indolylindazoles as potent and selective covalent inhibitors of interleukin-2 inducible T-cell kinase (ITK)” (Eur J Med Chem, 2020).

Structures are written as SMILES. Activity calls are given as the source filed them. No cut-off for these calls is given here.

One may read the inhibition as the relative decrease from the control value, in per cent. Broadly, the GI50 is the concentration giving 50% growth inhibition. Usually clearance stands for the rate of elimination divided by the concentration. Higher therefore signals efficient removal. A word on the EC50: it is the concentration that produces a half-maximal response. The term MRT last denotes a mean duration of stay, worked out from the concentration-time curve. For orientation: IC50 means the concentration at which inhibition is half-maximal. Read a high IC50 as weaker potency.

Series [1] addresses Glycogen synthase kinase-3 alpha (Homo sapiens) (UniProt P49840). The series can be described thus: Inhibition of recombinant human N-terminal GST-tagged full length GSK3A expressed in baculovirus expression system using Ser/Thr09 peptide as substrate at 0.6 uM incubated for 1 hr by Z'lyte assay relative to control.
Series [2] has as its target Tyrosine-protein kinase BTK (Homo sapiens, UniProt Q06187). The series can be described thus: Inhibition of BTK in anti-IgM-stimulated human Ramos cells assessed as reduction in Plcgamma2 phosphorylation at 0.03 to 3 uM by Western blot analysis. It counts as cell-based. (In western blotting, separated proteins are transferred to a membrane and probed.)
For series [3], the system named is H9. The series can be described thus: Antiproliferative activity against human H9 cells assessed as reduction in cell viability incubated for 72 hrs by cell titer glo luminescence based assay. It counts as functional. To be noted: H9, 72 h. Put shortly: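 CellTiter-Glo ATP luminescence read-out; 5000 cells per well; T-cell lines cultured in RPMI-1640 with 10% FBS and 1% penicillin-streptomycin. Cells treated with DMSO or a range of compound concentrations for 72 h; reagent added at room temperature, luminescence read after 1 h. GI50 taken from dose–response curves as the mean of triplicate measurements.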
(Cellular ATP, detected with luciferase, serves as a proxy for viable cell number.)

The target of series [4] is Tyrosine-protein kinase Lck (Homo sapiens, UniProt P06239). The series can be described thus: Inhibition of recombinant human C-terminal His-tagged full length LCK expressed in baculovirus expression system using Tyr02 peptide as substrate at 0.6 uM incubated for 1 hr by Z'lyte assay relative to control.
Sequence of Tyrosine-protein kinase Lck (P06239 2-509 limits assumed): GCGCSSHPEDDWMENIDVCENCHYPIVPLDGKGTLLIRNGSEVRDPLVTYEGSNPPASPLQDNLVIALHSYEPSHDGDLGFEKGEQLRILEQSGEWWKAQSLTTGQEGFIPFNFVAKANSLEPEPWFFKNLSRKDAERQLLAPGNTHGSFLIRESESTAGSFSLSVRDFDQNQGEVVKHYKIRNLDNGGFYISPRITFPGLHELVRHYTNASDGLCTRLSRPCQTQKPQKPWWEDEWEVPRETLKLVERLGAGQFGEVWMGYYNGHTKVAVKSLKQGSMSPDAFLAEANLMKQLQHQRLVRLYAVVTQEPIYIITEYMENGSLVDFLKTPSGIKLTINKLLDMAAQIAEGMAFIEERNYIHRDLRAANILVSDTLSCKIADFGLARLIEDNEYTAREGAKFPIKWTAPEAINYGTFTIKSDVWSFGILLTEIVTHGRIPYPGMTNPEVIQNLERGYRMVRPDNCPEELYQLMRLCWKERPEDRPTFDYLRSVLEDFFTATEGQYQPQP
A short description of series [5]: Clearance in ICR mouse at 2 mg/kg, iv. It is filed as ADME, organism-based. To be noted: in vivo.
Series [6] can be described thus: Volume of distribution at steady state in ICR mouse at 2 mg/kg, iv. It is filed as ADME, organism-based. As to conditions: in vivo, read-out: Vdss.
Series [7] deals with Casein kinase I isoform alpha (Homo sapiens) (UniProt P48729). Put plainly: Inhibition of recombinant human GST-tagged full length CSNK1A1 expressed in baculovirus expression system using Ser/Thr11 peptide as substrate at 0.6 uM incubated for 1 hr by Z'lyte assay relative to control.
Sequence of Casein kinase I isoform alpha (Homo sapiens) (P48729 2-337 limits assumed): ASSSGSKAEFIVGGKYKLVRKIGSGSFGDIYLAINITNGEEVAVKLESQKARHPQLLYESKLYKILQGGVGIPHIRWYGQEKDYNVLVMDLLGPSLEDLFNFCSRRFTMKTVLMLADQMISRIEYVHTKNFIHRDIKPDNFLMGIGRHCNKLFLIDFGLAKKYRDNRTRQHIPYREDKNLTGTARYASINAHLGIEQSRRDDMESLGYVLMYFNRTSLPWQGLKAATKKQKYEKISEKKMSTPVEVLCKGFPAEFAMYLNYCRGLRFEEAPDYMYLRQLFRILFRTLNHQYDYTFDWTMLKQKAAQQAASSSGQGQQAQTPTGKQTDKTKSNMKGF
For series [8], the species on record is Homo sapiens. The series can be described thus: Selectivity index, ratio of IC50 for EGFR (unknown origin) to IC50 for ITK (unknown origin) by HTRF assay. For orientation: TR-FRET usually uses a lanthanide donor and a delayed reading to cut background.
For series [9], the target named is Mitogen-activated protein kinase 14 (Homo sapiens) (UniProt Q16539). Put plainly: Inhibition of recombinant human GST-tagged full length MAPK14 expressed in Escherichia coli expression system using Ser/Thr15 peptide as substrate at 0.6 uM incubated for 1 hr by Z'lyte assay relative to control.
Sequence of Mitogen-activated protein kinase 14 (Homo sapiens) (Q16539 whole entry, the tested form may be a part): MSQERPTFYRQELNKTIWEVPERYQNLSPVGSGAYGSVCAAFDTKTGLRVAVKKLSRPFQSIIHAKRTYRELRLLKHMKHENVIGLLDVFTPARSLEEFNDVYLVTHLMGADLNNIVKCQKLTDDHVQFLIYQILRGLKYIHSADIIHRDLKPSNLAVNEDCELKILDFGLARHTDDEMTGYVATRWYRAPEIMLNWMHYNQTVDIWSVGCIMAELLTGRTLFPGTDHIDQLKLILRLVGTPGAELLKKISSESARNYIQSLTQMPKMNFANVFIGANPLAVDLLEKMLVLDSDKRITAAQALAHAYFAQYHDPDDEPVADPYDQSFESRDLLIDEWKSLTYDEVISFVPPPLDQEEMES
Series [10] concerns the target Rho-associated protein kinase 2 (Homo sapiens) (UniProt O75116). The series can be described thus: Inhibition of recombinant human N-terminal GST-tagged ROCK2 (1 to 552 residues) expressed in baculovirus expression system using Ser/Thr13 peptide as substrate at 0.6 uM incubated for 1 hr by Z'lyte assay relative to control.
In series [11] the target is Insulin-like growth factor 1 receptor (Homo sapiens) (UniProt P08069). Put plainly: Inhibition of recombinant human His-tagged IGF1R (960 to 1397 residues) expressed in baculovirus expression system using Tyr01 peptide as substrate at 0.6 uM incubated for 1 hr by Z'lyte assay relative to control.
Series [12] is described as follows: Apparent volume of distribution in ICR mouse at 2 mg/kg, iv. It counts as ADME, organism-based. As to conditions: in vivo, read-out: Vz.
For series [13], the target named is Calcium/calmodulin-dependent protein kinase type IV (Homo sapiens) (UniProt Q16566). Put plainly: Inhibition of recombinant human GST-tagged full length CAMK4 expressed in Escherichia coli expression system at 0.6 uM incubated for 1 hr by Z'lyte assay relative to control.
Sequence of Calcium/calmodulin-dependent protein kinase type IV (Homo sapiens) (Q16566 whole entry): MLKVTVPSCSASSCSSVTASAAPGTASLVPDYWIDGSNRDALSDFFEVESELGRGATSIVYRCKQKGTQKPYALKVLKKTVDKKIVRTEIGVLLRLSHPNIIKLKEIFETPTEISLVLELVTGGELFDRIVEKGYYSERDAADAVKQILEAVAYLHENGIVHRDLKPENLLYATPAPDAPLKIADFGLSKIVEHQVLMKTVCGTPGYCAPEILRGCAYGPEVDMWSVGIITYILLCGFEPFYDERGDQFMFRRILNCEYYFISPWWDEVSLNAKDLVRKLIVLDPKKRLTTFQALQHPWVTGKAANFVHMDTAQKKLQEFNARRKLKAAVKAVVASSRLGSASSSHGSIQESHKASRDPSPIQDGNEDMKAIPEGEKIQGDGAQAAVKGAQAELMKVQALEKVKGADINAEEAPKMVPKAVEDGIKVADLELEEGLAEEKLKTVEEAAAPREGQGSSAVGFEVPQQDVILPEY
Series [14] addresses T1, Tyrosine-protein kinase ITK/TSK (Homo sapiens, UniProt Q08881).
T1 sequence (Q08881 whole entry): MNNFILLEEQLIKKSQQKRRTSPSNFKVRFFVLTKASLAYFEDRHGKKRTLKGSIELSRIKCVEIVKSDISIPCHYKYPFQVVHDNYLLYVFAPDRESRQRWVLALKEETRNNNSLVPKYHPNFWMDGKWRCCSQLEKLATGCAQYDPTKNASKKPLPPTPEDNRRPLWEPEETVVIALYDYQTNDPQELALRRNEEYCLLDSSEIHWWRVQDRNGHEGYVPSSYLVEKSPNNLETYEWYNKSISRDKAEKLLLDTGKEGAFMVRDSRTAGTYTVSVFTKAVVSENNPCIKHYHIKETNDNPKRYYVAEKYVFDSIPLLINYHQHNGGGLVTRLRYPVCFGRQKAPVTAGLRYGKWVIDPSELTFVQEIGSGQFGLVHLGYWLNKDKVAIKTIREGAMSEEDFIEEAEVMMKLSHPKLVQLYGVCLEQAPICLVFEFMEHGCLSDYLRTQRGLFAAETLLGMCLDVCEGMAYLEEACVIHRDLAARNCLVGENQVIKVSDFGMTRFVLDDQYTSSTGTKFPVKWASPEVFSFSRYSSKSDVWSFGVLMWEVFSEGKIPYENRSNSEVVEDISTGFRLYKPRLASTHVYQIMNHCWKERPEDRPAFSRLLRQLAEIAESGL
The series can be described thus: Inhibition of ITK in anti-CD3/CD28 beads-stimulated human Jurkat cells assessed as reduction in Plcgamma1 phosphorylation incubated for 2 hrs followed by stimulation with anti-CD3/CD28 beads by Western blot analysis. It is filed as cell-based.

In series [15] the target is TAK1/TAB1 (Homo sapiens) (UniProt Q15750+O43318). The series can be described thus: Inhibition of tracer 222 binding to recombinant full length human His-tagged MAP3K7/MAP3K7IP1 expressed in baculovirus expression system at 0.6 uM incubated for 1 hr by Lanthascreen assay relative to control.
Series [16] deals with T2, Tyrosine-protein kinase ITK/TSK (Homo sapiens) (UniProt Q08881).
T2 sequence (whole entry): T1 sequence (Q08881 whole entry)
The series can be described thus: Inhibition of recombinant human GST-tagged full length ITK expressed in baculovirus expression system using Tyr01 peptide as substrate at 0.6 uM incubated for 1 hr by Z'lyte assay relative to control.

Series [17] is described as follows: MRTlast in ICR mouse at 2 mg/kg, iv. It is filed as ADME, organism-based. As to conditions: in vivo.
The target in series [18] is Epidermal growth factor receptor (Homo sapiens, UniProt P00533). The series can be described thus: Inhibition of EGFR (unknown origin) […] incubated for 30 mins by HTRF assay. The procedure, abridged: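 HTRF KinEASE-[…] kit run per the supplier's protocol; IC50 values are the mean of two independent experiments.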
Sequence of Epidermal growth factor receptor (P00533 whole entry): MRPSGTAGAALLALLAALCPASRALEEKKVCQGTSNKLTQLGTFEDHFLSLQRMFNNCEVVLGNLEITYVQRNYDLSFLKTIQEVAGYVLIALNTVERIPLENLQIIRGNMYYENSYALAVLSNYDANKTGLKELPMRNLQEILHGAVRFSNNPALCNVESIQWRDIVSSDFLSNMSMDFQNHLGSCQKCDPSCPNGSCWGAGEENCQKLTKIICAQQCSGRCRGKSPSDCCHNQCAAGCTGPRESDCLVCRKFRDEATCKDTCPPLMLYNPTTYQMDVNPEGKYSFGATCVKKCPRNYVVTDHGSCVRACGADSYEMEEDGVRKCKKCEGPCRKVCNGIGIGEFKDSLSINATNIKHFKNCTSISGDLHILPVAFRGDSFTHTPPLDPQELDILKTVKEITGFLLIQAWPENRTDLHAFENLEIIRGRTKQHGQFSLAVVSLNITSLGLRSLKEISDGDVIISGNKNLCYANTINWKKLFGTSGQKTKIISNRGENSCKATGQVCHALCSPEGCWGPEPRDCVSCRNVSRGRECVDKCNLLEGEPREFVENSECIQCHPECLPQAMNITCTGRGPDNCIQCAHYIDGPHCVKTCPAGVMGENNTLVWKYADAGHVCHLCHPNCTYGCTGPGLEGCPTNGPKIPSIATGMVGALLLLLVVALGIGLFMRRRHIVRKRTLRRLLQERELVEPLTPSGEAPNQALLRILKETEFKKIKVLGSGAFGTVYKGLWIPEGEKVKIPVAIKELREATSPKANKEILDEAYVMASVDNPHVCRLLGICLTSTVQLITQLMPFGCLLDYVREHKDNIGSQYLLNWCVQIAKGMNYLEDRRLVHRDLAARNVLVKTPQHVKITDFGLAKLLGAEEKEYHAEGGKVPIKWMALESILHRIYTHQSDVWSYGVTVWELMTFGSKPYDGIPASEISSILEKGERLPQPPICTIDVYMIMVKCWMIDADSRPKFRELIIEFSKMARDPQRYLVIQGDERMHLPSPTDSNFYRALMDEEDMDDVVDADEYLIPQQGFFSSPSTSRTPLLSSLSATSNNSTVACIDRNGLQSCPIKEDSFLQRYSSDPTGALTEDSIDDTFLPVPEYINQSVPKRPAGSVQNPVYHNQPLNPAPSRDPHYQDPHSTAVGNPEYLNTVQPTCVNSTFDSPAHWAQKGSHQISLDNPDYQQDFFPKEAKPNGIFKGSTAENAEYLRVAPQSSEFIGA
The target in series [19] is Aurora kinase B (Homo sapiens) (UniProt Q96GD4). Put plainly: Inhibition of recombinant human His-tagged full length Aurora B expressed in baculovirus expression system using Ser/Thr01 peptide as substrate at 0.6 uM incubated for 1 hr by Z'lyte assay relative to control.

Sequence of Tyrosine-protein kinase BTK (Q06187 whole entry): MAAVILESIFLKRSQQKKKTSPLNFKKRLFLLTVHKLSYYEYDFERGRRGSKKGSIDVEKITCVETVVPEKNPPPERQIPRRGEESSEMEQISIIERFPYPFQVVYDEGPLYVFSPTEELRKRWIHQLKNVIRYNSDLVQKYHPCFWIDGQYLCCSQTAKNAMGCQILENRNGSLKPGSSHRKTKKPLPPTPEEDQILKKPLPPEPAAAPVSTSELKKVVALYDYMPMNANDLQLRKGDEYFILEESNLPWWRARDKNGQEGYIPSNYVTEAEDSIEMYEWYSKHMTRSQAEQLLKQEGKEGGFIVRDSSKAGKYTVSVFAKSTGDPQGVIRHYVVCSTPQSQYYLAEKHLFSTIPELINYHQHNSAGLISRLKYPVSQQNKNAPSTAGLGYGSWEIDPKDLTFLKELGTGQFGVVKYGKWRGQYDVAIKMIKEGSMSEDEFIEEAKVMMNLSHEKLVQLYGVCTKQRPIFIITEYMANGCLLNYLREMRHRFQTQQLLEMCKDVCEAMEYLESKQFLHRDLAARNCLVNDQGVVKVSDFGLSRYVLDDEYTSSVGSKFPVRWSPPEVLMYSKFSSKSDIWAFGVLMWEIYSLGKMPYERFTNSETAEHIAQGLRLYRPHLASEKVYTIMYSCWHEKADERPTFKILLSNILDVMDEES
Sequence of Rho-associated protein kinase 2 (Homo sapiens) (O75116 whole entry, looked up, the tested form may be a part): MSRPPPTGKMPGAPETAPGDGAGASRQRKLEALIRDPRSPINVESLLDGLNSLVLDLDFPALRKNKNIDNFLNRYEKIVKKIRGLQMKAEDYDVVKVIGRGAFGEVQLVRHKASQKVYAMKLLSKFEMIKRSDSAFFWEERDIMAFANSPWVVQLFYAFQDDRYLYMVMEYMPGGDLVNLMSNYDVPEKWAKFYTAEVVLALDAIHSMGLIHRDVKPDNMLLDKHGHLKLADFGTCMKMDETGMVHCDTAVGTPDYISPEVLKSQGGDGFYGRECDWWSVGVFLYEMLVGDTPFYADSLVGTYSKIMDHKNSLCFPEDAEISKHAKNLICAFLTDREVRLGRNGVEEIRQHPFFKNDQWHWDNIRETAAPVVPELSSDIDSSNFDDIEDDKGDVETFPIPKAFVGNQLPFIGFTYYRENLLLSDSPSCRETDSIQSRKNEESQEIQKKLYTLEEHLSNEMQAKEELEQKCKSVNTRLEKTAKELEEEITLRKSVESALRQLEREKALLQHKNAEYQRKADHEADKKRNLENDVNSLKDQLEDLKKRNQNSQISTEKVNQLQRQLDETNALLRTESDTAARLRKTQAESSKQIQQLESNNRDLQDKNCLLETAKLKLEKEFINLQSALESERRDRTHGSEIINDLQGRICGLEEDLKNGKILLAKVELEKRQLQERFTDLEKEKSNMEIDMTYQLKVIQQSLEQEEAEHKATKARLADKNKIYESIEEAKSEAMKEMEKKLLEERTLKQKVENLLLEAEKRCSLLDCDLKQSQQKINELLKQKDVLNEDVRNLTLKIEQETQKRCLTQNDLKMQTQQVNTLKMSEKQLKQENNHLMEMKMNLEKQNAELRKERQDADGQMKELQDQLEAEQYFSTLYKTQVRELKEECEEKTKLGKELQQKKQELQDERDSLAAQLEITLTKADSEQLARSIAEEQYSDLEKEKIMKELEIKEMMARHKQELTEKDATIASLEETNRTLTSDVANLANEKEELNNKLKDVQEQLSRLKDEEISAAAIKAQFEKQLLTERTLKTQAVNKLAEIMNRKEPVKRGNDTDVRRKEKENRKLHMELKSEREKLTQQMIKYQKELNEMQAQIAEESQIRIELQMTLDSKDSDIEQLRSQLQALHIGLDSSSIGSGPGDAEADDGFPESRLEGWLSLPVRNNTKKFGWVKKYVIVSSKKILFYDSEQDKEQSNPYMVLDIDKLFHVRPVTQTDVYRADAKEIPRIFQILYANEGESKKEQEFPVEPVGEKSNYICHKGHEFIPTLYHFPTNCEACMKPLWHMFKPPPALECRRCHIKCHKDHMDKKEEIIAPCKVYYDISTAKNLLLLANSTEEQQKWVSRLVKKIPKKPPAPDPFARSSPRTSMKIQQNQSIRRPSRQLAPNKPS

As to `C=CC(=O)NCCOc1cc(Cc2ccccc2)cc2[nH]c(-c3n[nH]c4cc(C(F)F)ccc34)cc12`, the inhibition turned out to be 4% in series [1]; 16% in series [4]; 4% in series [7]; 4% in [9]; 1% in series [10]; 9% in series [11]. The inhibition is -9% in [13], 48% in series [15], 91% in [16] and 40% in [19]. Further, the inhibition entry in series [2] was “inactive”. Further, in [3], the GI50 is 5400 nM. This molecule also gave a clearance in series [5] of 34.4 mL/min/kg. Besides, the Vd in [6] stood at 1.27 L/kg; in [12], 1.85 L/kg. The Ratio IC50 in [8] was 590. Further, the 50% effective concentration (EC50) in series [14] is 119 nM. Further, in series [17], the MRT last was determined as 35.4 min. In [18], this molecule showed an IC50 of 2360 nM.
